Experimental data as given in ChEMBL document CHEMBL4689842, “EUbOPEN Chemogenomics Library wave 1” (2021).
“And” between values parts separate entries of the source, which are not always exact repeats. Equal values may be shown once.

Experiments:
Type in all cases: toxicity, cell-based
U2OS [1] = test: Incucyte cell viability with U2OS; conditions: human, 10 µM, compound concentration 10 uM; note: filed as whole numbers so only -1 and 0 and 1 occur
HEK-293T [2] = test: Multiplex assay against HEK293T; conditions: human, 10 µM, compound concentration 10 uM;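 for Population Tubulin-Different-Phenotype (%): share of the cells with healthy nuclei that show this phenotype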
In short: (§1)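 On a CQ1 microscope at 37°C and 5% CO2, live cells were imaged after compound addition. They had been stained at seeding with Hoechst33342, BioTracker Green Microtubule Cytoskeleton Dye, MitoTracker Red and Annexin V Alexa Fluor 680. CellPathfinder machine-learning gating assigned cells to Hoechst high-intensity objects or normal cells, normal cells to healthy, pyknosed or fragmented nuclei, and pyknosed cells to mitotic or apoptotic. Tubulin, mitochondrial-mass and membrane-permeability phenotypes are per cents of healthy-nucleus cells.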

Fibroblast [3] = test: Multiplex assay against human fibroblast; conditions: 10 µM, compound concentration 10 uM; in short: as §1
Fibroblast [4] = test: Incucyte cell viability with human fibroblast; conditions: 10 µM, compound concentration 10 uM; note: filed as whole numbers so only -1 and 0 and 1 occur
HEK-293T [5] = test: Incucyte cell viability with HEK293T; conditions: human, 10 µM, compound concentration 10 uM; note: filed as whole numbers so only -1 and 0 and 1 occur
U2OS [6] = test: Multiplex assay against U2OS; conditions: human, 10 µM, compound concentration 10 uM; in short: as §1
[7] = 0 h, replicate number 2, timepoint 0 hours
[8] = 6 h, replicate number 1, timepoint 6 hours
[9] = 12 h, replicate number 1, timepoint 12 hours
[10] = 12 h, replicate number 2, timepoint 12 hours
[11] = 18 h, replicate number 1, timepoint 18 hours
[12] = 18 h, replicate number 2, timepoint 18 hours
[13] = 24 h, replicate number 1, timepoint 24 hours
[14] = 24 h, replicate number 2, timepoint 24 hours

## Cc1c(Oc2ccc(F)cc2)c(OC(C)C)nn1-c1ccc(C2CC2)cn1 [IPP/CNRS-A019]
U2OS [1]; [7]
  Growth Rate: 0
U2OS [1]; [8]
  Growth Rate: 1
U2OS [1]; 6 h, replicate number 2, timepoint 6 hours
  Growth Rate: 0
U2OS [1]; [9]
  Growth Rate: 1
U2OS [1]; [10]
  Growth Rate: 0
U2OS [1]; [11]
  Growth Rate: 1
U2OS [1]; [12]
  Growth Rate: 0
U2OS [1]; [13]
  Growth Rate: 1
U2OS [1]; [14]
  Growth Rate: 0
HEK-293T [2]; 12 h, replicate 1
  Population Apoptotic (%): 12% and 19%
  Population Fragmented Nuclei (%): 13% and 11%
  Population Healthy Nuclei (%): 69% and 68%
  Population Hoechst High Intensity Objects (%): 8% and 10%
  Population Membrane Permeable-Phenotype (%): 5% and 3%
  Population Mitochondria Different-Phenotype (%): 7% and 5%
  Population Mitotic Cells (%): 87% and 80%
  Population Normal (%): 91% and 89%
  Population Pyknosed Nuclei (%): 17% and 19%
  Population Tubulin-Different-Phenotype (%): 7% and 3%
  Total Cell Count: 607 and 515
HEK-293T [2]; 12 h, replicate 2
  Population Apoptotic (%): 15% and 18%
  Population Fragmented Nuclei (%): 7% and 9%
  Population Healthy Nuclei (%): 89% and 86%
  Population Hoechst High Intensity Objects (%): 2% and 1%
  Population Membrane Permeable-Phenotype (%): 4% and 1%
  Population Mitochondria Different-Phenotype (%): 17%
  Population Mitotic Cells (%): 84% and 81%
  Population Normal (%): 97% and 98%
  Population Pyknosed Nuclei (%): 2% and 3%
  Total Cell Count: 1658 and 1670
HEK-293T [2]; 24 h, replicate 1
  Population Apoptotic (%): 28% and 16%
  Population Fragmented Nuclei (%): 12% and 14%
  Population Healthy Nuclei (%): 77%
  Population Hoechst High Intensity Objects (%): 6%
  Population Membrane Permeable-Phenotype (%): 10%
  Population Mitochondria Different-Phenotype (%): 4% and 8%
  Population Mitotic Cells (%): 71% and 83%
  Population Normal (%): 93%
  Population Pyknosed Nuclei (%): 10% and 7%
  Population Tubulin-Different-Phenotype (%): 6% and 9%
  Total Cell Count: 595 and 667
HEK-293T [2]; 24 h, replicate 2
  Population Apoptotic (%): 9% and 6%
  Population Fragmented Nuclei (%): 19% and 8%
  Population Healthy Nuclei (%): 78% and 89%
  Population Hoechst High Intensity Objects (%): 2%
  Population Membrane Permeable-Phenotype (%): 2%
  Population Mitotic Cells (%): 90% and 93%
  Population Normal (%): 97%
  Population Pyknosed Nuclei (%): 2% and 1%
  Population Tubulin-Different-Phenotype (%): 20%
  Total Cell Count: 2108 and 1925
Fibroblast [3]; 12 h, replicate 1
  Population Apoptotic (%): 78% and 77%
  Population Fragmented Nuclei (%): 26% and 22%
  Population Healthy Nuclei (%): 58% and 60%
  Population Hoechst High Intensity Objects (%): 12% and 13%
  Population Membrane Permeable-Phenotype (%): 5%
  Population Mitochondria Different-Phenotype (%): 3% and 6%
  Population Mitotic Cells (%): 21% and 22%
  Population Normal (%): 87% and 86%
  Population Pyknosed Nuclei (%): 15% and 18%
  Population Tubulin-Different-Phenotype (%): 9% and 4%
  Total Cell Count: 308 and 230
Fibroblast [3]; 12 h, replicate 2
  Population Fragmented Nuclei (%): 33% and 67%
  Population Healthy Nuclei (%): 49% and 28%
  Population Hoechst High Intensity Objects (%): 38% and 40%
  Population Mitochondria Different-Phenotype (%): 19% and 42%
  Population Normal (%): 61% and 59%
  Total Cell Count: 103 and 83
Fibroblast [3]; 24 h, replicate 1
  Population Apoptotic (%): 69% and 48%
  Population Fragmented Nuclei (%): 22% and 21%
  Population Healthy Nuclei (%): 62% and 63%
  Population Hoechst High Intensity Objects (%): 16% and 19%
  Population Membrane Permeable-Phenotype (%): 5% and 4%
  Population Mitochondria Different-Phenotype (%): 7%
  Population Mitotic Cells (%): 30% and 51%
  Population Normal (%): 83% and 80%
  Population Pyknosed Nuclei (%): 14% and 15%
  Population Tubulin-Different-Phenotype (%): 9% and 4%
  Total Cell Count: 321 and 238
Fibroblast [3]; 24 h, replicate 2
  Population Fragmented Nuclei (%): 44% and 63%
  Population Healthy Nuclei (%): 46% and 34%
  Population Hoechst High Intensity Objects (%): 38%
  Population Membrane Permeable-Phenotype (%): 10% and 0%
  Population Normal (%): 61%
  Total Cell Count: 103 and 84
Fibroblast [4]; [7]
  Growth Rate: 0
Fibroblast [4]; [8]
  Growth Rate: 0
Fibroblast [4]; [9]
  Growth Rate: 0
Fibroblast [4]; [10]
  Growth Rate: 1
Fibroblast [4]; [11]
  Growth Rate: 0
Fibroblast [4]; [12]
  Growth Rate: 1
Fibroblast [4]; [13]
  Growth Rate: 0
Fibroblast [4]; [14]
  Growth Rate: 1
HEK-293T [5]; 0 h, replicate number 1, timepoint 0 hours
  Growth Rate: 0
HEK-293T [5]; [7]
  Growth Rate: 1
HEK-293T [5]; [14]
  Growth Rate: 1
U2OS [6]; 12 h, replicate 1
  Population Apoptotic (%): 23% and 20%
  Population Fragmented Nuclei (%): 3%
  Population Healthy Nuclei (%): 88%
  Population Hoechst High Intensity Objects (%): 2% and 3%
  Population Membrane Permeable-Phenotype (%): 12% and 11%
  Population Mitochondria Different-Phenotype (%): 11% and 23%
  Population Mitotic Cells (%): 76% and 80%
  Population Normal (%): 97% and 96%
  Population Pyknosed Nuclei (%): 7% and 6%
  Population Tubulin-Different-Phenotype (%): 14% and 25%
  Total Cell Count: 250 and 141
U2OS [6]; 12 h, replicate 2
  Population Apoptotic (%): 50% and 33%
  Population Fragmented Nuclei (%): 5% and 8%
  Population Healthy Nuclei (%): 90% and 87%
  Population Hoechst High Intensity Objects (%): 11% and 13%
  Population Membrane Permeable-Phenotype (%): 15% and 7%
  Population Mitochondria Different-Phenotype (%): 21% and 25%
  Population Mitotic Cells (%): 50% and 66%
  Population Normal (%): 88% and 86%
  Population Pyknosed Nuclei (%): 4%
  Population Tubulin-Different-Phenotype (%): 19% and 24%
  Total Cell Count: 152 and 113
U2OS [6]; 24 h, replicate 1
  Population Apoptotic (%): 42% and 34%
  Population Fragmented Nuclei (%): 2% and 3%
  Population Healthy Nuclei (%): 93% and 90%
  Population Hoechst High Intensity Objects (%): 2% and 1%
  Population Membrane Permeable-Phenotype (%): 8% and 7%
  Population Mitochondria Different-Phenotype (%): 9%
  Population Mitotic Cells (%): 57% and 65%
  Population Normal (%): 97% and 98%
  Population Pyknosed Nuclei (%): 5%
  Population Tubulin-Different-Phenotype (%): 25% and 18%
  Total Cell Count: 149 and 352
U2OS [6]; 24 h, replicate 2
  Population Fragmented Nuclei (%): 8% and 7%
  Population Healthy Nuclei (%): 87% and 85%
  Population Hoechst High Intensity Objects (%): 4% and 5%
  Population Membrane Permeable-Phenotype (%): 15% and 9%
  Population Mitochondria Different-Phenotype (%): 24% and 37%
  Population Normal (%): 95% and 94%
  Population Pyknosed Nuclei (%): 4% and 6%
  Population Tubulin-Different-Phenotype (%): 16% and 24%
  Total Cell Count: 184 and 121
